Results pooled from the literature.
≈ marks a conversion by molar mass, not a printed value.

With `CCCCCCCCCCCCCCCC(=O)C(F)(F)P(=O)(O)O` the MIC was 200 µg/mL (Bacillus subtilis; microbial growth; ATCC23857).
The MIC of `NC[C@H]1O[C@H](O[C@H]2[C@H](O)[C@@H](O[C@H]3O[C@H](CO)[C@@H](O)[C@H](N)[C@H]3O)[C@H](N)C[C@@H]2N)[C@H](N)C[C@@H]1O` is reported as 4.7 µg/mL (Listeria monocytogenes; microbial growth; ATCC19115).
`CC[C@H](C)C[C@H](C)CCCCCCCCC(=O)N[C@H]1C[C@@H](O)[C@@H](NCCN)NC(=O)[C@@H]2[C@@H](O)CCN2C(=O)[C@H]([C@H](O)CCN)NC(=O)[C@H]([C@H](O)[C@@H](O)c2ccc(O)cc2)NC(=O)[C@@H]2C[C@@H](O)CN2C(=O)[C@H]([C@@H](C)O)NC1=O` has an MIC50 of 0.125 µg/mL (Nakaseomyces glabratus; microbial growth, broth dilution; MY1381).
The MIC of `O=C(CCCCc1ccccc1)CP(=O)(O)O` is reported as greater than 200 µg/mL (Bacillus subtilis; microbial growth; ATCC23857).
`CC(C)CCCCCCCCCCCCCCc1cc(O)cc(O)c1` gave an IC50 of 20.3 µM (Listeria monocytogenes; microbial growth; ATCC19115).
The inhibition zone of `Cc1c(NN=C(C#N)C2=NC(=O)CS2)c(=O)n(-c2ccccc2)n1C` is reported as 26 mm (Bacillus subtilis; microbial growth, well diffusion; 100000 µg/mL).
`CCCC[C@H]1CN(c2cccc(OC(F)(F)F)c2)C(=O)CN1Cc1cncn1Cc1ccc(Br)cc1` gave an MIC of 3 to 6 µM (Cryptococcus neoformans; microbial growth, broth dilution).
`CC(=O)C1=C(O)C(CC(C)C)NC1=O` (stereo not drawn) has an MIC of greater than 200 µg/mL (Proteus vulgaris; microbial growth; ATCC33420).
The IC50 of `CCCCCCCCCCCCCCCc1cc(O)cc(O)c1` is reported as greater than 200 µM (Listeria monocytogenes; microbial growth; ATCC19115).
`CCOC(=O)c1ccccc1S(=O)(=O)NC(=O)Nc1nc(Cl)cc(OC)n1` gave an MIC50 of 5.6 µM (Nakaseomyces glabratus; microbial growth, broth dilution; 48 h).
For `CC1(C)S[C@@H]2[C@H](NC(=O)[C@H](N)c3ccccc3)C(=O)N2[C@H]1C(=O)O`, the inhibition zone was 27 mm (Listeria monocytogenes; microbial growth, well diffusion; ATCC7644; 60000 µg/mL).
The MIC of `O=C(CCCCCCCCCCOc1ccccc1)CP(=O)(O)O` is reported as greater than 200 µg/mL (Bacillus subtilis; microbial growth; ATCC23857).
The MFC of `Cc1ccccc1C(=O)NN=Cc1ccc(O)c(Br)c1` is reported as 4 µg/mL (≈ 12 µM) (Cryptococcus neoformans; microbial killing).
For `C=CCCCCCCCCC(=O)C(F)(F)P(=O)(O)O`, the MIC was 200 µg/mL (Bacillus subtilis; microbial growth; ATCC23857).
`CC(C)C(C)CCCCCCCCCCCc1cc(O)cc(O)c1` (stereo not drawn) gave an IC50 of 34.2 µM (Listeria monocytogenes; microbial growth; ATCC19115).
